One assay has as its system HepG2. Briefly: Antiproliferative activity against human HepG2 cells after 48 hrs by MTT assay. The class given is functional, cell-based. The note with it: HepG2, 48 h. In short, it runs like this: (§1)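 Cells were seeded at 7×10^3 per well and grown 24 h, then exposed to compounds for 48 h. MTT was added for 6 h, followed by 10% SDS in 0.01 N HCl for 4 h at 37 °C, and absorbance was read at 570 nm. Survival is expressed relative to untreated cells. IC50 came from 6-well replicates in at least two independent experiments.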

Assay [1] is described as follows: Antiproliferative activity against mouse B16/F10 cells after 48 hrs by MTT assay. It is filed as functional, cell-based. The following applies: B16-F10, 48 h. An outline of the steps: as §1
For another assay, the system named is PC-3. The assay can be described thus: Antiproliferative activity against human PC3 cells after 48 hrs by MTT assay. The class given is functional, cell-based. The following applies: PC-3, 48 h. An outline of the steps:
as §1

Assay [2] in a line: Inhibition of FAM-Bak-BH3 binding to human N-terminal His6-tagged Bcl2 isoform 2 after 4 hrs by fluorescence polarization assay. Background: Fluorescence polarisation rises when a labelled molecule tumbles more slowly, as on binding a larger partner.

One may read the IC50 as the concentration at which inhibition is half-maximal. Usually pKi stands for −log10 of the Ki, conventionally taken in molar units. Read a low pKi as a high Ki.

pKi: −log10 of the molar value. Values after ≈ are worked out from the molar mass of the structure shown.

Take `Cc1ccc(S(=O)(=O)NC(=O)[C@H](CC(C)C)NC2=NC(=O)/C(=C/c3cccc(Cl)c3)S2)cc1`: the IC50 with HepG2 was 16.5 µg/mL (≈ 32.6 µM); in assay [1] it was 13.4 µg/mL (≈ 26.4 µM); in the assay with PC-3, 16.8 µg/mL (≈ 33.1 µM).
The corresponding values for `Cc1ccc(S(=O)(=O)NC(=O)[C@H](Cc2ccccc2)NC2=NC(=O)/C(=C/c3ccccc3F)S2)cc1` are 18.7 µg/mL (≈ 35.8 µM), 11.9 µg/mL (≈ 22.7 µM) and 22.1 µg/mL (≈ 42.1 µM).
The compound `Cc1ccc(S(=O)(=O)NC(=O)[C@H](Cc2ccccc2)NC2=NC(=O)/C(=C/c3ccccc3Cl)S2)cc1` showed a pKi in assay [2] of 7.70. Moreover, the IC50 is 21 µg/mL (≈ 38.9 µM) in the assay on HepG2, 12.2 µg/mL (≈ 22.6 µM) in assay [1] and 16 µg/mL (≈ 29.6 µM) with PC-3.
As for `COc1ccccc1/C=C1\SC(N[C@H](C(=O)NS(=O)(=O)c2ccc(C)cc2)C(C)C)=NC1=O`, the IC50 in the assay on HepG2 was 20.2 µg/mL (≈ 41.4 µM); in assay [1], 13.5 µg/mL (≈ 27.7 µM); in the assay with PC-3 it was 15 µg/mL (≈ 30.8 µM).
As for `COc1ccc(/C=C2\SC(N[C@H](C(=O)NS(=O)(=O)c3ccc(C)cc3)C(C)C)=NC2=O)cc1`, the negative-log Ki (pKi) in assay [2] was 6.17. Further, the IC50 worked out at 12.8 µg/mL (≈ 26.2 µM) with HepG2, 11.6 µg/mL (≈ 23.8 µM) in assay [1] and 20.3 µg/mL (≈ 41.6 µM) in the assay with PC-3.
The matching figures for `Cc1ccc(S(=O)(=O)NC(=O)[C@@H](NC2=NC(=O)/C(=C/c3ccccc3Cl)S2)C(C)C)cc1`: 7.60, 21.2 µg/mL (≈ 43.2 µM), 8.8 µg/mL (≈ 17.9 µM) and 11.9 µg/mL (≈ 24.1 µM).
For the compound `Cc1ccc(S(=O)(=O)NC(=O)[C@H](Cc2ccccc2)NC2=NC(=O)/C(=C/c3ccc(-c4ccccc4)cc3)S2)cc1`, the pKi in assay [2] is 6.51. The IC50 was 16.6 µg/mL (≈ 28.5 µM) in the assay with HepG2, 12.5 µg/mL (≈ 21.6 µM) in assay [1] and 16.4 µg/mL (≈ 28.1 µM) in the assay with PC-3.
For the compound `Cc1ccc(S(=O)(=O)NC(=O)[C@H](CC(C)C)NC2=NC(=O)/C(=C/c3ccccc3Cl)S2)cc1`, the IC50 in the assay with HepG2 was found to be 13.3 µg/mL (≈ 26.4 µM); in assay [1] it was 8.52 µg/mL (≈ 16.8 µM); with PC-3 it was 15.6 µg/mL (≈ 30.8 µM).
`Cc1ccc(S(=O)(=O)NC(=O)[C@@H](NC2=NC(=O)/C(=C/c3ccccc3)S2)C(C)C)cc1` had a pKi in assay [2] of 5.52. The IC50 was found to be 18.2 µg/mL (≈ 39.8 µM) with HepG2, 7.46 µg/mL (≈ 16.3 µM) in assay [1] and 11.9 µg/mL (≈ 26 µM) in the assay on PC-3.
The corresponding values for `Cc1cc2c(C(C)C)c(O)c(O)c(C=O)c2c(O)c1-c1c(C)cc2c(C(C)C)c(O)c(O)c(C=O)c2c1O` [GOSSYPOL] are 6.48, 10.2 µg/mL (≈ 19.6 µM), 5.56 µg/mL (≈ 10.7 µM) and 6.71 µg/mL (≈ 12.9 µM).
Regarding `Cc1ccc(S(=O)(=O)NC(=O)[C@H](CC(C)C)NC2=NC(=O)/C(=C/c3ccccc3F)S2)cc1`, the IC50 was 16.4 µg/mL (≈ 33.6 µM) in the assay with HepG2, 11.3 µg/mL (≈ 23.1 µM) in assay [1] and 15.3 µg/mL (≈ 31.3 µM) in the assay with PC-3.

The values above are taken from ChEMBL document CHEMBL2046328, “Structure-based design of rhodanine-based acylsulfonamide derivatives as antagonists of the anti-apoptotic Bcl-2 protein” (Bioorg Med Chem, 2012).
